Assay results from the array DNA melting data of Ke et al. (doi:10.1101/2024.01.08.574731).

What was measured:
[1] = folding enthalpy; higher = less favourable; fluorescence melt of hairpins on a sequencing array, two-state fit; details: sodium 0.088 M
In short: (§1)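 On a sequenced MiSeq flow cell, library hairpins with annealed Cy3 and quencher oligos were imaged for Cy3 fluorescence in 2.5 °C steps up to 60 °C, in 50 mM Na-HEPES pH 8.0, 25 mM NaCl. Normalisation used pre-quench Cy3 and control constructs. Bootstrapped two-state fits gave melting temperature and folding enthalpy, combined by inverse variance across four replicates and with fitted temperatures raised by 9.35 °C to match UV melts.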

[2] = melting temperature; fluorescence melt of hairpins on a sequencing array, two-state fit, raised by 9.35 °C to match UV melts; details: sodium 0.088 M
In short: as §1

Sequence	folding enthalpy [1]	Tm [2]
GATCCAAGGATGGATC ((((((....))))))	-27.5 kcal/mol	47.8 °C
AAGTCGAAAGACTT (((((....)))))	-18.3 kcal/mol	52.6 °C
GCGAGATCTCGC ((((....))))	-35.4 kcal/mol	54.1 °C
GGTTGAACGAAAGTTACC (((..(((....))))))	-13.2 kcal/mol	31.1 °C
GACCGCGGAAACACGGTC (((((.(....).)))))	-52 kcal/mol	55.5 °C
GCTCACGGAAACGCAAGC (((..((....))..)))	-8.31 kcal/mol	26.8 °C
GTCCCGGGAAACCGGGGC (.(((((....))))).)	-19 kcal/mol	64.3 °C
GTTGACCGAAAGGTAAAC (((.(((....))).)))	-30.7 kcal/mol	48.7 °C
CGCTAACGGAAACGTGCG (((..(((....))))))	-28.9 kcal/mol	48 °C
GCCAACGAAAGTTAGGC ((((((....))).)))	-28.9 kcal/mol	52.8 °C
GCTGCTCCGAAAGGAAGC (((..(((....))))))	-14.1 kcal/mol	47 °C
GCACATGGAAACACGTGC ((((.((....)).))))	-41 kcal/mol	46.7 °C
GCACGCGAAAGCGCCTGC ((((((....)))..)))	-9.69 kcal/mol	37.1 °C
GGTATCGGAAACGATGCC ((.((((....)))).))	-37.9 kcal/mol	54.6 °C
GTGCAACGAAAGTTCAC (((.(((....))))))	-13.2 kcal/mol	45.7 °C
GTCTACGAAAGTACAGAC ((((((....)))..)))	-18.1 kcal/mol	33.4 °C
GATCTATACTTAGATC ((((((....))))))	-46.9 kcal/mol	45.6 °C
GATCCGTGTCGGATC ((((((...))))))	-34.4 kcal/mol	60.5 °C
GCACCGCGAAAGCTGGGC ((.(.((....)).).))	-19.1 kcal/mol	57.5 °C
GCCAAACGAAAGTTGGGC (((.(((....))).)))	-37.2 kcal/mol	61.4 °C
GCGAAAGGAAACTTTCAC (.(((((....))))).)	-19.1 kcal/mol	32.6 °C
GAACGACGAAAGTCTTC (((.(((....))))))	-15.3 kcal/mol	34.8 °C
GTTTGCGAAAGCAACAAC ((((((....)))..)))	-9.1 kcal/mol	33.7 °C

Sequence	folding enthalpy [1]	Tm [2]
GATCAAGCAATTGATC ((((((....))))))	-34.1 kcal/mol	48.8 °C
GCCATGCGAAAGCCTCGC ((.(.((....)).).))	-6.86 kcal/mol	34 °C
GCTGCGGGAAACCGTGGC ((..(((....)))..))	-35.3 kcal/mol	52.6 °C
CGTACGGAAACGTATACG ((((((....)))..)))	-17.6 kcal/mol	35.5 °C
GCGACTGGAAACAATCGC ((((.((....)).))))	-40.4 kcal/mol	45.5 °C
GGTCTCCGAAAGGACACC (((.(((....))).)))	-24.5 kcal/mol	42.1 °C
GCGTTACACGC ((((...))))	-19.8 kcal/mol	58.1 °C
GCACACGAAAGTGGCTGC ((((((....)))..)))	-20.7 kcal/mol	54.3 °C
GCATGGCGAAAGCGTTGC (((..((....))..)))	-21.5 kcal/mol	48 °C
AACGTGAAAACGTT (((((....)))))	-19.2 kcal/mol	48 °C
GATCTGTCTACAGATC ((((((....))))))	-47.5 kcal/mol	54.9 °C
GGTCGGGGAAACCTGGCC ((.(.((....)).).))	-28.7 kcal/mol	48.4 °C
GGTTTCCGAAAGGACACC (((.(((....))).)))	-39 kcal/mol	49 °C
GTACTGGGAAACTGGTAC ((((..(....)..))))	-24.5 kcal/mol	36.5 °C
GGTCTCGGAAACGAGGTC (..((((....))))..)	-15.9 kcal/mol	38.2 °C
GTGCGATCGAAAGATCAC (((..(((....))))))	-18.2 kcal/mol	44.4 °C
GACGACGAAAGTCTGGTC ((((((....)))..)))	-21.8 kcal/mol	41.2 °C
GACTAGCCGAAAGGCGTC (((..(((....))))))	-9.39 kcal/mol	40.5 °C
GGCGGTGGAAACACTGCC (((.(((....))).)))	-47.3 kcal/mol	61.6 °C
GGCGTCGAAAGACAGCC ((((((....))).)))	-34.3 kcal/mol	63.7 °C
GCATCGGGAAACCAACGC ((.(.((....)).).))	-17.7 kcal/mol	28.3 °C
GCACCGCGAAAGCGCGGC ((..(((....)))..))	-11 kcal/mol	45 °C
GTCGAGGCGAAAGCCGAC (((..(((....))))))	-9.98 kcal/mol	51 °C

Sequence	folding enthalpy [1]	Tm [2]
GCAGACGAAAGTCGTGC ((((((....))).)))	-24.1 kcal/mol	54.1 °C
GCTCTTGGAAACGAGAGC (((((.(....).)))))	-30.2 kcal/mol	51.2 °C
GTTTTTGGAAACAGAAAC ((((.((....)).))))	-28.1 kcal/mol	32.7 °C
GCACTCGGAAACGAGTAC (.(((((....))))).)	-13.6 kcal/mol	44.1 °C
GCAGACGAAAGTCATGC ((((((....))).)))	-24.1 kcal/mol	51 °C
GTTTGAGAAATCAAAC ((((((....))))))	-27.6 kcal/mol	47 °C
GACACAGGAAACTACGTC (((..((....))..)))	-17 kcal/mol	28.8 °C
GTTTACCGAAAGGTGAAC (((.(((....))).)))	-33 kcal/mol	51.4 °C
GGTAAGGGAAACCCTACC ((((.((....)).))))	-24.3 kcal/mol	40 °C
GAATTCCGAAAGGACTTC (((.(((....))).)))	-27.7 kcal/mol	36.1 °C
GCGACCGAAAGGTACCGC ((((((....)))..)))	-21.9 kcal/mol	47.2 °C
GCGTGATGACGC ((((....))))	-25.1 kcal/mol	52.8 °C
GGACTGGGAAACCAGCCC ((.((((....)))).))	-20.5 kcal/mol	50.4 °C
GATCTCTGATGAGATC ((((((....))))))	-33.3 kcal/mol	51.3 °C
GGCTTGCGAAAGCAGCC (((.(((....))))))	-29.1 kcal/mol	65.3 °C
GCCTCGCGAAAGCTACGC ((.(.((....)).).))	-5.87 kcal/mol	20 °C
GCCAGTGGAAACACCGGC (((.(((....))).)))	-37.1 kcal/mol	49.6 °C
GGGTGCGAAAGCAGGCCC ((((((....)))..)))	-18.2 kcal/mol	52.9 °C
GATCCACGCTTGGATC ((((((....))))))	-38.4 kcal/mol	52.5 °C
GATCCGGGAAACCGAATC (((.(((....))).)))	-24.5 kcal/mol	38.2 °C
GTAATCCGAAAGGATAC (((.(((....))))))	-14.6 kcal/mol	39.8 °C
GCACATCGAAAGATTGC (((.(((....))))))	-27.9 kcal/mol	46 °C
GATCATGAAATGATC ((((((...))))))	-40.9 kcal/mol	58.9 °C

Sequence	folding enthalpy [1]	Tm [2]
GATCCTTTCCAGGATC ((((((....))))))	-46.1 kcal/mol	51.7 °C
GGCCCCCGAAAGGGCGCC (((.(((....))).)))	-24.8 kcal/mol	58.3 °C
GTTCCTGGAAACAGGAAC (((((((....)))))))	-40.9 kcal/mol	63.5 °C
GACACCGAAAGGTTGGTC ((((((....)))..)))	-16.6 kcal/mol	40.8 °C
GCTGAGCGAAAGCTCTGC ((.((((....)))).))	-31.6 kcal/mol	66.4 °C
GCTTCGCGAAAGCGTAGC (((.(((....))).)))	-42.6 kcal/mol	55.7 °C
GTTGAGCGAAAGCTGAAC (((.(((....))).)))	-23.9 kcal/mol	46.2 °C
GTCCACGGAAACACGGAC ((((..(....)..))))	-18.4 kcal/mol	37.2 °C
GTAAACACGAAAGTGTAC (((..(((....))))))	-11.7 kcal/mol	31.2 °C
GTGCGAGCGAAAGCTCAC (((..(((....))))))	-12.2 kcal/mol	59.4 °C
CGCGGAACTATCCGCG ((((((....))))))	-31.2 kcal/mol	68.7 °C
GAGCCGGGAAACCGGCCC (.(((((....))))).)	-9.15 kcal/mol	48.2 °C
GCCTAGCGAAAGCCTGGC (((..((....))..)))	-19.6 kcal/mol	52.1 °C
GCCCTGACGAAAGTCGGC (((..(((....))))))	-13.6 kcal/mol	48.9 °C
GCACAGCGAAAGCATTGC (((..((....))..)))	-14.4 kcal/mol	38.2 °C
GCTCCGCGAAAGCCAAGC (((..((....))..)))	-8.28 kcal/mol	26.1 °C
GCTTAGCGAAAGCAGAGC (((..((....))..)))	-19 kcal/mol	50 °C
GCTATTCGAAAGAAAGC (((.(((....))))))	-20.1 kcal/mol	32.1 °C
CGAGGCGGAAACGCTTCG (((.(((....))).)))	-35.3 kcal/mol	55.3 °C
GCGGACCTCCGC ((((....))))	-27.4 kcal/mol	55.9 °C
GGGGTGGGAAACCACCTC (.(((((....))))).)	-16.2 kcal/mol	55.2 °C
GTAGAGGGAAACCTCTAC (((((((....)))))))	-54.2 kcal/mol	55.8 °C
GCGCCTCGAAAGAGTCGC (((.(((....))).)))	-38.3 kcal/mol	58.7 °C
